From ChEMBL document CHEMBL1828603, “Synthesis, antimicrobial activity and possible mechanism of action of 9-bromo-substituted indolizinoquinoline-5,12-dione derivatives” (2011)
In brackets after ≈: the same amount, converted by molar mass. Activity calls are given as the source filed them. No cut-off for these calls is given here.

Tests used:
[1] = system: Staphylococcus epidermidis; assay: Antimicrobial activity against Staphylococcus epidermidis ATCC 12228 by broth microdilution method; type: functional
In short: (§1)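 Two-fold broth microdilution in Mueller-Hinton broth. Compound in DMSO added to bacterial culture at 5 × 10^5 cells/ml, starting at 64 µg/ml, then serially doubled down. Incubated at 37 °C overnight and read as OD600. MIC taken as the minimum inhibitory concentration, obtained in at least two independent experiments.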

[2] = system: Escherichia coli; assay: Antimicrobial activity against Escherichia coli ATCC 25922 by broth microdilution method; type: functional; in short: as §1
[3] = system: Staphylococcus aureus; assay: Antimicrobial activity against Staphylococcus aureus ATCC 25923 by broth microdilution method; type: functional; in short: as §1
[4] = system: Streptococcus; assay: Antimicrobial activity against hemolytic Streptococcus Group B CMCC 32210 by broth microdilution method; type: functional; in short: as §1
[5] = system: Salmonella enterica subsp. enterica serovar Paratyphi B; assay: Antimicrobial activity against Salmonella paratyphi B CMCC 50094 by broth microdilution method; type: functional
In short: (§2)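 Two-fold serial dilution in Mueller-Hinton broth, starting at 64 µg/ml. Compound was added as a DMSO solution to bacterial culture at 5 × 10^5 cells/ml, then double-diluted. Plates were incubated overnight at 37 °C and OD600 was read. MIC was taken from at least two independent experiments.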

[6] = system: Staphylococcus aureus; assay: Antimicrobial activity against methicillin-resistant Staphylococcus aureus ATCC 43300 by broth microdilution method; type: functional; in short: as §2
[7] = system: Candida albicans; assay: Antifungal activity against Candida albicans ATCC 10231 by broth microdilution method; type: functional
[8] = system: Staphylococcus aureus; assay: Ratio of MIC for vancomycin to compound for methicillin-resistant Staphylococcus aureus ATCC 43300 by broth microdilution method; type: functional
[9] = system: Enterococcus faecalis; assay: Antimicrobial activity against Enterococcus faecalis ATCC 29212 by broth microdilution method; type: functional; in short: as §1
[10] = system: Pseudomonas aeruginosa; assay: Antimicrobial activity against Pseudomonas aeruginosa ATCC 27853 by broth microdilution method; type: functional; in short: as §1
[11] = system: Escherichia coli; conditions: 1 to 125 uM
[12] = system: Escherichia coli; assay: Inhibition of Escherichia coli topoisomerase 4 assessed as decatenation of kDNA at 25 uM after 30 mins by electrophoresis
In short: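 Decatenation assay with 1 U Topo IV and 200 ng catenated kDNA in HEPES–KOH pH 7.6 buffer (potassium glutamate, magnesium acetate, DTT, 1 mM ATP, BSA), 37 °C for 30 min. Stopped with chloroform/iso-amyl alcohol (24:1), then run on 1% agarose gel in TAE at 10 V/cm.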

[13] = target: DNA gyrase (Staphylococcus aureus) (UniProt P0A0K8+P20831); assay: Inhibition of Staphylococcus aureus DNA gyrase supercoiling activity using pHOT1 DNA as substrate at 125 uM after 60 mins by agarose gel electrophoretic analysis; type: protein-complex assay
In short: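 Supercoiling assay with 1 U DNA gyrase (E. coli or S. aureus) and 0.5 µg relaxed pHOT1 DNA in Tris–HCl pH 7.5 buffer (KCl, MgCl2, DTT, spermidine, 1 mM ATP, glycerol, BSA), ± compound, 37 °C for 60 min. Stopped with proteinase K, run on 1% agarose in TAE at 3 V/cm, stained with Gel Red and imaged under UV.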

[14] = system: Staphylococcus aureus; assay: Inhibition of Staphylococcus aureus topoisomerase 4-mediated relaxation of supercoiled pBR322 DNA at 1 uM after 30 mins by agarose gel electrophoretic analysis
In short: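 Relaxation assay with 1 U Topo IV and 0.5 µg supercoiled pBR322 DNA in HEPES–KOH pH 7.6 buffer (potassium glutamate, magnesium acetate, DTT, 1 mM ATP, BSA), 37 °C for 30 min. Stopped with chloroform/iso-amyl alcohol (24:1), then run on 1% agarose gel in TAE at 5 V/cm.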

DNA gyrase (Staphylococcus aureus), sequence (P0A0K8 2-644 limits assumed): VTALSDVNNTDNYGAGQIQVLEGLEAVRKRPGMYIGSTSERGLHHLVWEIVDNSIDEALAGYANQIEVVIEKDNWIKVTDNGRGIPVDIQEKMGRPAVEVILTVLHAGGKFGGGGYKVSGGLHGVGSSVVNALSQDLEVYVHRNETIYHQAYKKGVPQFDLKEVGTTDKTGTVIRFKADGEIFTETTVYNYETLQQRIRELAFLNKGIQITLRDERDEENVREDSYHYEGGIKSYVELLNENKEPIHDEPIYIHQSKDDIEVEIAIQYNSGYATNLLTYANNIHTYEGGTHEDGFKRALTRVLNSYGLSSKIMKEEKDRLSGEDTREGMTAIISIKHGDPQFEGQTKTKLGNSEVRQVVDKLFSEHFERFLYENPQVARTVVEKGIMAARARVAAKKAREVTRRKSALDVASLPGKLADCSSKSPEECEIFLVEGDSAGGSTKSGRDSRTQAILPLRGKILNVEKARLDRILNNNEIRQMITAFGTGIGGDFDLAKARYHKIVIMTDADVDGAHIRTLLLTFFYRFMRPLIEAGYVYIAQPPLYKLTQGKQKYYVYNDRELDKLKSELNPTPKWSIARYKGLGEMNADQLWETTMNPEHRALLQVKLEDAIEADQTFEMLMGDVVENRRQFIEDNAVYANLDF
DNA gyrase (Staphylococcus aureus), sequence (P20831 whole entry partner): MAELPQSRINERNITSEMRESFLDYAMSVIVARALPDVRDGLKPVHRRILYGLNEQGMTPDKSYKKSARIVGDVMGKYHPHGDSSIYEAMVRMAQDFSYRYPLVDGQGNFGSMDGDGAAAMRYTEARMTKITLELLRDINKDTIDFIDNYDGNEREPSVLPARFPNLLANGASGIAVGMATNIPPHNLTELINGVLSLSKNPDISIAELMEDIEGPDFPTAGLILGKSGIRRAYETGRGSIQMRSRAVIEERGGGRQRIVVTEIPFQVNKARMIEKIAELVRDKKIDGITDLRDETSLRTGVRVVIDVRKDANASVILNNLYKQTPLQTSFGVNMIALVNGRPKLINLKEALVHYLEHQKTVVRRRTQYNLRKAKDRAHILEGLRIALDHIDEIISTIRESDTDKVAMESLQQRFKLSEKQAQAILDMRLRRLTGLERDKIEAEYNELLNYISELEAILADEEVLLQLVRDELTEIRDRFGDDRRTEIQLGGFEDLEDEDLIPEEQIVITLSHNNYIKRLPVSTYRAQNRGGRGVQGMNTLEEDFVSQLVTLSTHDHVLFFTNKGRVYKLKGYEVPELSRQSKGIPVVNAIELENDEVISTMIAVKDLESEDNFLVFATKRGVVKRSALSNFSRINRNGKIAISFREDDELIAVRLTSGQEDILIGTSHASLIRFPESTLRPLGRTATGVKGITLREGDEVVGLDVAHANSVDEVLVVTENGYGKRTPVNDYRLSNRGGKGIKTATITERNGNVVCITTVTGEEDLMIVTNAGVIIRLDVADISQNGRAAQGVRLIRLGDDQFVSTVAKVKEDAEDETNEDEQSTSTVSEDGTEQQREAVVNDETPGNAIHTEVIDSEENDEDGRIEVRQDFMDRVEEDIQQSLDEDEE

SMILES | MIC [1] [µg/mL] | MIC [2] [µg/mL] | MIC [3] [µg/mL] | MIC [4] [µg/mL] | MIC [5] [µg/mL] | MIC [6] [µg/mL] | MIC [7] [µg/mL] | Ratio [8] | MIC [9] [µg/mL] | MIC [10] [µg/mL] | inhibition [11] | inhibition [12] | inhibition [13] | inhibition [14]
O=C1c2cccnc2C(=O)c2c1c(C(=O)OCCF)c1ccc(Br)cn21 | 0.016 (≈ 0.0384 µM) | > 64 | 0.031 (≈ 0.0743 µM) | 0.031 (≈ 0.0743 µM) | > 64 | 0.063 (≈ 0.151 µM) | > 64 | 16 | 0.016 (≈ 0.0384 µM) | > 64 |  |  |  | 
CCN(CC)C(=O)c1c2c(n3cc(Br)ccc13)C(=O)c1ncccc1C2=O | 16 (≈ 37.5 µM) | > 64 | 8 (≈ 18.8 µM) | 8 (≈ 18.8 µM) | > 64 | 16 (≈ 37.5 µM) | > 64 |  | 16 (≈ 37.5 µM) | > 64 |  |  |  | 
CCN(CC)CCNC(=O)c1c2c(n3cc(Br)ccc13)C(=O)c1ncccc1C2=O | 2 (≈ 4.26 µM) | > 64 | 4 (≈ 8.52 µM) | 0.5 (≈ 1.07 µM) | > 64 | 4 (≈ 8.52 µM) | > 64 |  | 4 (≈ 8.52 µM) | > 64 |  |  |  | 
O=C1c2cccnc2C(=O)c2c1c(C(=O)NCCCN1CCOCC1)c1ccc(Br)cn21 | 4 (≈ 8.04 µM) | > 64 | 8 (≈ 16.1 µM) | 1 (≈ 2.01 µM) | > 64 | 4 (≈ 8.04 µM) | > 64 |  | 4 (≈ 8.04 µM) | > 64 |  |  |  | 
CN(C)CCCNC(=O)c1c2c(n3cc(Br)ccc13)C(=O)c1ncccc1C2=O | 8 (≈ 17.6 µM) | > 64 | 4 (≈ 8.79 µM) | 1 (≈ 2.2 µM) | > 64 | 4 (≈ 8.79 µM) | > 64 |  | 4 (≈ 8.79 µM) | > 64 |  |  |  | 
O=C1c2cccnc2C(=O)c2c1c(C(=O)OCC(F)(F)F)c1ccc(Br)cn21 | 0.016 (≈ 0.0353 µM) | > 64 | 0.031 (≈ 0.0684 µM) | 0.031 (≈ 0.0684 µM) | > 64 | 0.031 (≈ 0.0684 µM) | > 64 | 32 | 0.016 (≈ 0.0353 µM) | > 64 |  |  |  | 
O=C1c2cccnc2C(=O)c2c1c(C(=O)N1CCSCC1)c1ccc(Br)cn21 | > 64 | > 64 | > 64 | 64 (≈ 140 µM) | > 64 | 64 (≈ 140 µM) | > 64 |  | > 64 | > 64 |  |  |  | 
O=C1c2cccnc2C(=O)c2c1c(C(=O)OCCN1CCCCC1)c1ccc(Br)cn21 | 0.063 (≈ 0.131 µM) | 4 (≈ 8.29 µM) | 0.063 (≈ 0.131 µM) | 0.031 (≈ 0.0643 µM) | 16 (≈ 33.2 µM) | 0.5 (≈ 1.04 µM) | > 64 |  | 0.031 (≈ 0.0643 µM) | > 64 |  |  |  | 
O=C1c2cccnc2C(=O)c2c1c(C(=O)OCCN1CCOCC1)c1ccc(Br)cn21 | 0.25 (≈ 0.516 µM) | 32 (≈ 66.1 µM) | 0.25 (≈ 0.516 µM) | 0.063 (≈ 0.13 µM) | > 64 | 0.25 (≈ 0.516 µM) | > 64 |  | 0.13 (≈ 0.268 µM) | > 64 |  |  |  | 
O=C1c2cccnc2C(=O)c2c1c(C(=O)NCCN1CCCC1)c1ccc(Br)cn21 | 1 (≈ 2.14 µM) | > 64 | 4 (≈ 8.56 µM) | 0.5 (≈ 1.07 µM) | > 64 | 4 (≈ 8.56 µM) | > 64 |  | 2 (≈ 4.28 µM) | > 64 |  |  |  | 
CC(=O)N1CCN(C(=O)c2c3c(n4cc(Br)ccc24)C(=O)c2ncccc2C3=O)CC1 | > 64 | > 64 | 64 (≈ 133 µM) | 16 (≈ 33.2 µM) | > 64 | > 64 | > 64 |  | > 64 | > 64 |  |  |  | 
O=C1c2cccnc2C(=O)c2c1c(C(=O)NCCN1CCOCC1)c1ccc(Br)cn21 | 4 (≈ 8.28 µM) | 64 (≈ 132 µM) | 1 (≈ 2.07 µM) | 0.5 (≈ 1.03 µM) | > 64 | 8 (≈ 16.6 µM) | > 64 |  | 4 (≈ 8.28 µM) | 64 (≈ 132 µM) |  |  |  | 
CN1CCN(C(=O)c2c3c(n4cc(Br)ccc24)C(=O)c2ncccc2C3=O)CC1 | 32 (≈ 70.6 µM) | > 64 | 16 (≈ 35.3 µM) | 8 (≈ 17.6 µM) | > 64 | 32 (≈ 70.6 µM) | > 64 |  | > 64 | > 64 |  |  |  | 
O=C1c2cccnc2C(=O)c2c1c(C(=O)NCCCN1CCCC1)c1ccc(Br)cn21 | 4 (≈ 8.31 µM) | > 64 | 8 (≈ 16.6 µM) | 1 (≈ 2.08 µM) | > 64 | 4 (≈ 8.31 µM) | > 64 |  | 4 (≈ 8.31 µM) | > 64 |  |  |  | 
O=C1c2cccnc2C(=O)c2c1c(C(=O)N1CCCC1)c1ccc(Br)cn21 | 32 (≈ 75.4 µM) | > 64 | 8 (≈ 18.9 µM) | 16 (≈ 37.7 µM) | > 64 | 64 (≈ 151 µM) | > 64 |  | > 64 | > 64 |  |  |  | 
CN(C)CCNC(=O)c1c2c(n3cc(Br)ccc13)C(=O)c1ncccc1C2=O | 2 (≈ 4.53 µM) | > 64 | 4 (≈ 9.06 µM) | 0.5 (≈ 1.13 µM) | > 64 | 4 (≈ 9.06 µM) | > 64 |  | 1 (≈ 2.27 µM) | > 64 |  |  |  | 
CCN(CC)CCCNC(=O)c1c2c(n3cc(Br)ccc13)C(=O)c1ncccc1C2=O | 4 (≈ 8.28 µM) | > 64 | 8 (≈ 16.6 µM) | 1 (≈ 2.07 µM) | > 64 | 8 (≈ 16.6 µM) | > 64 |  | 4 (≈ 8.28 µM) | > 64 |  |  |  | 
CN(C)CCOC(=O)c1c2c(n3cc(Br)ccc13)C(=O)c1ncccc1C2=O | 0.13 (≈ 0.294 µM) | 2 (≈ 4.52 µM) | 0.13 (≈ 0.294 µM) | 0.031 (≈ 0.0701 µM) | 1 (≈ 2.26 µM) | 0.13 (≈ 0.294 µM) | > 64 |  | 0.13 (≈ 0.294 µM) | > 64 |  |  |  | 
CC1(C)S[C@@H]2[C@H](NC(=O)Cc3ccccc3)C(=O)N2[C@H]1C(=O)O [PENICILLIN G] | 16 (≈ 47.8 µM) | 64 (≈ 191 µM) | < 0.031 | < 0.031 | 2 (≈ 5.98 µM) | > 64 |  |  | 2 (≈ 5.98 µM) | > 64 |  |  |  | 
O=C1c2cccnc2C(=O)c2c1c(C(=O)NCCN1CCCCC1)c1ccc(Br)cn21 | 1 (≈ 2.08 µM) | 64 (≈ 133 µM) | 1 (≈ 2.08 µM) | 0.5 (≈ 1.04 µM) | 64 (≈ 133 µM) | 2 (≈ 4.15 µM) | > 64 |  | 2 (≈ 4.15 µM) | 64 (≈ 133 µM) |  |  |  | 
COC(=O)c1c2c(n3cc(Br)ccc13)C(=O)c1ncccc1C2=O | 0.016 (≈ 0.0415 µM) | 64 (≈ 166 µM) | 0.031 (≈ 0.0805 µM) | 0.031 (≈ 0.0805 µM) | > 64 | 0.063 (≈ 0.164 µM) | > 64 | 16 | 0.031 (≈ 0.0805 µM) | > 64 |  |  |  | 
O=C1c2cccnc2C(=O)c2c1c(C(=O)N1CCOCC1)c1ccc(Br)cn21 | 32 (≈ 72.7 µM) | > 64 | 16 (≈ 36.3 µM) | 16 (≈ 36.3 µM) | > 64 | 64 (≈ 145 µM) | > 64 |  | > 64 | > 64 |  |  |  | 
O=C(O)c1cn(C2CC2)c2cc(N3CCNCC3)c(F)cc2c1=O |  |  |  |  |  |  |  |  |  |  | Active | Active | inactive | Active
O=C1c2cccnc2C(=O)c2c1c(C(=O)NCCCN1CCCCC1)c1ccc(Br)cn21 | 8 (≈ 16.1 µM) | > 64 | 2 (≈ 4.04 µM) | 1 (≈ 2.02 µM) | > 64 | 4 (≈ 8.07 µM) | > 64 |  | 2 (≈ 4.04 µM) | > 64 |  |  |  | 
